Compounds with a hit are over-represented: about 2.8% of the library has one in this group of screens.
HCT116 bCat-KO: beta-catenin-lacking colon tumor cell growth suppression | HCT116 beta-catenin knockout viability, CellTiter-Glo, 60 h; hits give low values | viability, % at 10 µM | actives 1.5% (n = 140,000) | AID 818;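 active = viability at or under a set limit, the compound median less 4 SD, cut at about 6% in these data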;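 note: 0% = Hyamine 1622 control at 20 µM and 100% = untreated cell control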
Yeast growth inh: yeast BB579 growth reduction in restrictive medium. S. cerevisiae BB579 growth, OD615, 48 h. inhibition, % at 10 µM. actives 0.51% (n = 140,000). AID 804;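 active = inhibition above a set limit, 3 SD over the mean compound inhibition, cut at about 44% in these data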
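Test system: Saccharomyces cerevisiae DeaD strain BB579, replicative lifespan model yeast | Buffer or medium: Restrictive CSMM-D medium | Doses: One dose, 10 µM compound with 0.25% DMSO | Incubation: 48 h exposure, 30 °C | Detection: Culture absorbance at 615 nm | Control set: Amphotericin B at 10 µg/mL as positive control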
HCT116 PTEN-null: growth suppressors of cells with PTEN tumor suppressor deletion; HCT116 PTEN-null viability, CellTiter-Glo, 60 h; hits give low values; actives 1.2% (n = 140,000); viability, % at 10 µM; AID 827;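 active = viability at or below a set limit, 4 SD under the median of all tested compounds, cut at about 3.7% in these data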;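 note: PTEN knockout HCT116 line with beta catenin targeted HCT116 as companion control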
sdo1 growth: sdo1-depleted yeast growth rescue; actives 0.21% (n = 140,000); S. cerevisiae sdo1-depleted JHY4D growth rescue, OD600 30 h; hits give high values; pdr5 snq2 efflux-pump mutant strain; z-score at 10 µM;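 active = z-score above 3 at both the 24 hr and the 30 hr optical density reads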;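 note: z-score against mean and SD of all compound wells on the same plate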
Yeast lifespan up: yeast lifespan extension; S. cerevisiae growth with nicotinamide, OD615; deaD strain in restrictive glucose medium; inhibition of the nicotinamide effect, % at 10 µM; actives 0.68% (n = 130,000); AID 775;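 active = inhibition above a set limit, placed 3 SD over the median of all compounds, cut at about 26% in these data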;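 note: 0% = nicotinamide-treated wells and 100% = cells grown without nicotinamide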
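Assay system: engineered S. cerevisiae DeaD replicative-lifespan strain, galactose-grown log-phase cells; medium: restrictive CSMM-D dextrose medium; also added: nicotinamide, 1.5 mM, co-present with compound; schedule: 48 h compound exposure at 30 °C, humidified; detection: absorbance at 615 nm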
* marks the source's active call; other numbers are inactive results.

For CCNC(=O)c1cc2c(=O)n3cccc(C)c3nc2n(CCc2ccccc2)c1=N the results were HCT116 bCat-KO 4.8*, Yeast growth inh -55, HCT116 PTEN-null 6, sdo1 growth 0.58 and Yeast lifespan up -5.
`Cc1ccc(-c2cc(C(=O)OCn3nnc4ccccc4c3=O)c3ccccc3n2)cc1` gave HCT116 bCat-KO 87, Yeast growth inh -34, HCT116 PTEN-null 91, sdo1 growth -0.86 and Yeast lifespan up 2.
For O=C(NC(=S)Nc1ccc(N2CCOCC2)cc1)c1cncc(Br)c1 the results were HCT116 bCat-KO 102, Yeast growth inh -11, HCT116 PTEN-null 101, sdo1 growth -0.64 and Yeast lifespan up -7.
Cc1ccc2c(c1)N(CC(=O)NCCc1c[nH]c3ccccc13)C(=O)CO2 was read as HCT116 bCat-KO 85, Yeast growth inh -74, HCT116 PTEN-null 92, sdo1 growth -0.78 and Yeast lifespan up -8.
Screening CCN(CC)CCCNC(=O)c1cc(-c2ccc(Cl)c(Cl)c2)on1 returned HCT116 bCat-KO 2.0*, Yeast growth inh -21, HCT116 PTEN-null 2.4*, sdo1 growth 0.47 and Yeast lifespan up -25.
`O=C(N/N=C/c1ccc([N+](=O)[O-])s1)c1ccccc1Br` gave HCT116 bCat-KO 1.9*, Yeast growth inh -38, HCT116 PTEN-null 1.8*, sdo1 growth -1.1 and Yeast lifespan up -10.
`C=C(C)C1CC=C(C)/C(=N\NC(=S)Nc2ccc(C)cc2)C1` (stereo not drawn) gave HCT116 bCat-KO 57, Yeast growth inh 4, HCT116 PTEN-null 48, sdo1 growth -0.52 and Yeast lifespan up 2.
Screening O=C(/C=C(\O)c1ccc(Cl)cc1)C(=O)NNC(=O)C(O)(c1ccccc1)c1ccccc1 returned HCT116 bCat-KO 94, Yeast growth inh -32, HCT116 PTEN-null 94, sdo1 growth 0.2 and Yeast lifespan up 62*.
Screening Cc1c(Cl)cccc1N(CC(=O)NC1CCCCC1)S(C)(=O)=O returned HCT116 bCat-KO 91, Yeast growth inh -30, HCT116 PTEN-null 85, sdo1 growth 0.26 and Yeast lifespan up -1.
Screening COc1ccc(/C=C/C(=O)NC(=S)Nc2ccc(C(=O)O)cc2)cc1 returned HCT116 bCat-KO 80, Yeast growth inh -11, HCT116 PTEN-null 84, sdo1 growth -0.44 and Yeast lifespan up -2.
`CCc1nn2cc(C(=O)c3cc(Cl)ccc3O)cnc2c1-c1ccc(F)cc1` gave HCT116 bCat-KO 43, Yeast growth inh -32, HCT116 PTEN-null 18, sdo1 growth -1.6 and Yeast lifespan up 5.
`O=S1(=O)C=C(SCCN2CCCCC2)c2ccccc21` gave HCT116 bCat-KO 64, Yeast growth inh -9, HCT116 PTEN-null 55, sdo1 growth -0.64 and Yeast lifespan up -6.
Screening COc1ccc2c(=O)c3c(=O)n(Cc4ccco4)c(-c4ccco4)nc3oc2c1 returned HCT116 bCat-KO 96, Yeast growth inh -66, HCT116 PTEN-null 99, sdo1 growth -1 and Yeast lifespan up 75*.
`Cc1cccn2c(=O)c(/C=C(\C#N)S(=O)(=O)c3ccccc3)c(Oc3ccc(Cl)cc3)nc12` gave HCT116 bCat-KO 3.6*, Yeast growth inh -49, HCT116 PTEN-null 2.2*, sdo1 growth -1.1 and Yeast lifespan up 3.
For COc1ccc(C(C)=O)cc1CSc1nc2ccccc2o1 the results were HCT116 bCat-KO 1.1*, Yeast growth inh -8, HCT116 PTEN-null 1.0*, sdo1 growth -1.4 and Yeast lifespan up -16.
`Cc1ccc(C(=O)Oc2ccc(Cl)c3cccnc23)cc1[N+](=O)[O-]` gave HCT116 bCat-KO 4.5*, Yeast growth inh 68*, HCT116 PTEN-null 10, sdo1 growth -2.3 and Yeast lifespan up -28.
`CC(CN1CCCC1)OC(=O)COc1ccccc1` (stereo not drawn) gave HCT116 bCat-KO 103, Yeast growth inh -44, HCT116 PTEN-null 104, sdo1 growth -0.61 and Yeast lifespan up 2.
For Cc1ccc2nsnc2c1S(=O)(=O)N(Cc1cc2cccc(C)c2[nH]c1=O)CC1CCCO1 (stereo not drawn) the results were HCT116 bCat-KO 60, Yeast growth inh -26, HCT116 PTEN-null 57, sdo1 growth -0.41 and Yeast lifespan up -14.
Cn1cc([N+](=O)[O-])c(C(=O)Nc2cc(Oc3cccnc3)cc([N+](=O)[O-])c2)n1 was read as HCT116 bCat-KO 1.6*, Yeast growth inh -43, HCT116 PTEN-null 0.3*, sdo1 growth 0.22 and Yeast lifespan up -14.
Cc1ccnc(NC(=O)c2ccc([N+](=O)[O-])o2)c1 was read as HCT116 bCat-KO 3.5*, Yeast growth inh -11, HCT116 PTEN-null 4, sdo1 growth -1.9 and Yeast lifespan up -2.
Screening O=C(Nc1cc2c3c(c1)C1CCCC1CN3CC1CCCC21)c1ccccc1 (stereo not drawn) returned HCT116 bCat-KO 85, Yeast growth inh -23, HCT116 PTEN-null 74, sdo1 growth -1.2 and Yeast lifespan up 1.
For Cc1c(C#N)c2ccccc2n1CC(=O)NCc1ccccc1 the results were HCT116 bCat-KO 86, Yeast growth inh -15, HCT116 PTEN-null 99 and sdo1 growth -0.03.
`Cc1nc2ccc(NC(=O)c3cc([N+](=O)[O-])cc([N+](=O)[O-])c3Cl)cc2s1` gave HCT116 bCat-KO 97, Yeast growth inh 89*, HCT116 PTEN-null 88, sdo1 growth -2.1 and Yeast lifespan up -11.
For CCC(C)c1ccc(NC(=S)NC2CCN(Cc3ccccc3)CC2)cc1 (stereo not drawn) the results were HCT116 bCat-KO 1.9*, Yeast growth inh -6, HCT116 PTEN-null 1.1*, sdo1 growth -0.68 and Yeast lifespan up -2.
Cc1cc(C)nc(SCc2cc(=O)c(OC(=O)c3ccco3)co2)n1 was read as HCT116 bCat-KO 92, Yeast growth inh -24, HCT116 PTEN-null 100, sdo1 growth 0.25 and Yeast lifespan up 46*.
`Cc1ccc(/C=N/N2C(=S)SC(C)(C)C2N(O)C(=O)Nc2ccc([N+](=O)[O-])cc2)cc1` (stereo not drawn) gave HCT116 bCat-KO 3.7*, Yeast growth inh -17, HCT116 PTEN-null 9, sdo1 growth -0.37 and Yeast lifespan up -9.
`COc1cc(/C=C/C(=O)c2ccc(NS(=O)(=O)c3ccc(C)cc3)cc2)ccc1OC(F)F` gave HCT116 bCat-KO 4.8*, Yeast growth inh -38, HCT116 PTEN-null 2.9*, sdo1 growth -0.16 and Yeast lifespan up 5.
For O=C(c1c[nH]c(C(=O)C(Cl)(Cl)Cl)c1)c1ccccc1Cl the results were HCT116 bCat-KO 9, Yeast growth inh 67*, HCT116 PTEN-null 31, sdo1 growth -1.1 and Yeast lifespan up 90*.
For C/C(=N\NC(=O)c1ccc(Cl)c(Cl)c1)c1ccc(Br)s1 the results were HCT116 bCat-KO 6.1*, Yeast growth inh -45, HCT116 PTEN-null 3.6*, sdo1 growth -0.34 and Yeast lifespan up -1.
c1ccc(NCc2nc3ccccc3n2CCOc2ccccc2)cc1 was read as HCT116 bCat-KO 74, Yeast growth inh -23, HCT116 PTEN-null 68, sdo1 growth -1.6 and Yeast lifespan up 41*.
For Cc1ccc(CC(=O)Nc2ccccc2N2CCOCC2)cc1C the results were HCT116 bCat-KO 96, Yeast growth inh -48, HCT116 PTEN-null 85, sdo1 growth -0.76 and Yeast lifespan up 1.
